Test [1] is described as follows: Displacement of UDP-fluorescein from non-reduced form of Mycobacterium tuberculosis UDP-galactopyranose mutase by fluorescence polarization assay. The essentials:
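Recombinant Mt UGM (pET-29b construct) used dialysed and non-reduced at 580 nM. UDP-fluorescein probe at 18 nM. Inhibitors titrated over 0–1 mM. Kd derived from competitive fluorescence polarization. Probe affinity measured by enzyme dilutions in 50 mM sodium phosphate pH 7.0 at room temperature, in triplicate.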
(In general: Fluorescence polarisation rises when a labelled molecule tumbles more slowly, as on binding a larger partner.)

For test [2], the system named is Mycobacterium tuberculosis. The test is described as follows: Displacement of UDP-fluorescein from non-reduced form of Mycobacterium tuberculosis UDP-galactopyranose mutase by fluorescence polarization assay relative to control. Further details: concentration or dose not given beside the values. The settings on record: concentration not given here. The method in brief: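 Single-point fluorescence polarization competition with inhibitor at 1 mM final. Non-reduced recombinant Mt UGM at 580 nM with 18 nM UDP-fluorescein probe. Read at room temperature in sodium phosphate buffer pH 7.0. Reported as percent inhibition; screening also done at 100 µM. Kd followed when inhibition at 1 mM exceeded 30%.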

Test [3] has as its system Mycobacterium tuberculosis. Briefly: Inhibition of reduced form of Mycobacterium tuberculosis UDP-galactopyranose mutase assessed as conversion of UDP-Galf to UDP-Galp at 0.5 mM using UDP-Galf as substrate compound incubated with enzyme at 5 mins after enzyme reduction with sodium dithionite by HPLC analysis relative to control. The essentials: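 Recombinant Mt UGM (60 nM) in 100 mM NaH₂PO₄ pH 7.4 at room temperature. Enzyme pre-incubated 5 min, then reduced with 12.5 mM sodium dithionite and incubated with or without inhibitor. UDP-α-Galf (25 µM final) added. Samples taken at five times and quenched in liquid N₂. Conversion to UDP-Galp quantified by C18 HPLC with UV detection at 262 nm.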

Test [4] relates to Mycobacterium tuberculosis. The test is described as follows: Antitubercular activity against Mycobacterium tuberculosis mc2 6230 assessed as inhibition of bacterial growth incubated for 7 days by broth dilution method. Format: functional. The following applies: mc2 6230, 168 h. The method in brief: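 Pantothenate-auxotrophic Mt mc²6230 grown in 7H9/OADC plus 109 µM pantothenic acid at 37°C without agitation. Broth microdilution started from culture at OD600 0.05. Twofold series covered 1.5–100 µg/ml. Plates were read after 7 days at 37°C. MIC is the lowest concentration with no visible turbidity change. Duplicates were run on three independent occasions.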
For orientation: Broth dilution looks for growth in wells or tubes with falling amounts of substance.

Test [5] concerns Mycobacterium tuberculosis. Briefly: Antitubercular activity against Mycobacterium tuberculosis mc2 6230 assessed as inhibition of bacterial growth at 30 ng/ml incubated for 7 days by broth dilution method. The format is functional, organism-based. The method in brief:
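Mt mc²6230 pantothenate auxotroph grown at 37°C static in 7H9 broth with OADC and 109 µM pantothenic acid. Log-phase culture diluted to OD600 0.05. Compound serially diluted 2-fold from a 10 mg/ml DMSO stock. Plates wrapped and incubated at 37°C for 7 days. Isoniazid served as positive control and DMSO as vehicle control. Growth was read visually as turbidity.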

SMILES strings stand for the structures. In brackets after ≈: the same amount, converted by molar mass. Activity calls are given as the source filed them.

Regarding `O=c1ccn([C@@H]2O[C@H](COP(=O)(O)OP(=O)(O)O[C@H]3O[C@@H]([C@H](O)CO)C(F)(F)C3(F)F)[C@@H](O)[C@H]2O)c(=O)[nH]1`, binding in test [1] was characterised by a dissociation constant (Kd) of 53 µM. Consider `COC(=O)c1[nH]c2cc3c(cc2c1I)OCO3`, for which the inhibition (commonly the relative decrease from the control value, in per cent) in test [2] was determined as 23.1%.

With `C#CCn1c(C(=O)O)c(I)c2cc(OC)ccc21`, in test [2], the inhibition amounted to 15%. The same measure, in the same setting: the same measure for `C#CCn1c(C(=O)OC)cc2cc(F)ccc21`: 0%; for `COC(=O)c1[nH]c2ccccc2c1I`: 11.5%.

Take `CCCCC#C/C=C1\Cn2c(c(I)c3cc(OC)ccc32)C(=O)O1`: the inhibition in test [3] stood at 95.5%. In addition, the MIC (as a rule, the smallest concentration in the dilution series that meets the test's criterion for growth inhibition) in test [4] worked out at 50 µg/mL (≈ 115 µM). The Kd – broadly, a measure of binding affinity in units of concentration – in test [1] amounted to 61.3 µM.

In turn, `C/C(I)=C1/Cn2c(c(I)c3ccccc32)C(=O)O1` had an inhibition in test [2] of 14.9%. Still for that read-out and setting: the same measure for `O=C1O/C(=C(/I)c2ccccc2)Cn2c1c(I)c1ccccc12`: 22.8%. `C#CCn1c(C(=O)O)c(I)c2cc3c(cc21)OCO3` registered an inhibition in test [2] of 46.2%. This compound displayed a Kd in test [1] of 220 µM.

`CC1=C(Br)C(=O)O/C1=C\C(C)C`: the inhibition in test [2] was 7.3%. The same measure, in the same setting: to `CC1=C(c2cc3ccccc3o2)C(=O)O/C1=C\C(C)C` belongs 0%. With `CCCCC#C/C=C1\Cn2c(c(I)c3ccccc32)C(=O)O1`, in test [3], the inhibition stood at 72.9%. In addition, the MIC in test [4] came out at 6.2 µg/mL (≈ 15.3 µM). In test [1], this compound registered a Kd of 66 µM.

Regarding `COC(=O)c1cn(Cc2ccccc2)c2ccccc12`, the inhibition in test [2] was 5.1%. Still for that read-out and setting: to `O=C1O/C(=C/I)Cn2c1c(I)c1cc(F)ccc12` belongs 19.1%. Still for that read-out and setting: the same measure for `C#CCn1c(C(=O)O)c(I)c2ccccc21`: 7.4%; for `CC1=C(c2ccoc2)C(=O)O/C1=C\C(C)C`: 5.2%. In the case of `CC1=C(c2ccc(-c3ccccc3)cc2)C(=O)O/C1=C\C(C)C`, the inhibition in test [2] is 19.2%. On to `C[N+](C)(C)CC(=O)N/N=C/c1ccc(O)c(O)c1`, for which the Kd in test [1] amounted to 3 µM. With `CC1=C(c2ccc(F)cc2)C(=O)O/C1=C\C(C)C`, in test [2], the inhibition was found to be 9%. `O=C(O)C(Cc1ccc(I)cc1)NC1NC(c2ccc(Cl)c(Cl)c2)=CS1` (centres undefined) gave a Kd in test [1] of 8 µM. `COc1ccc2cc(C3=C(C)/C(=C/C(C)C)OC3=O)ccc2c1` displayed an inhibition in test [2] of 7.4%. In test [2], `COC(=O)c1cc2ccccc2[nH]1` showed an inhibition of 2%.

`NNC(=O)c1ccncc1`: the inhibition result in test [5] was “Active”.

In test [2], `O=C1O/C(=C/I)Cn2c1c(I)c1ccccc12` came in with an inhibition of 61.6%. In test [1], this compound registered a Kd of 2000 µM. Compound `CC1=C(c2ccncc2)C(=O)O/C1=C\C(C)C` yielded an inhibition in test [2] of 3%. As to `CCCCC#C/C=C1\Cn2c(c(I)c3cc4c(cc32)OCO4)C(=O)O1`, in test [3], the inhibition stood at 60.2%. The MIC in test [4] stood at 3.1 µg/mL (≈ 6.9 µM). In test [1], binding was characterised by a dissociation constant (Kd) of 58.3 µM.

The values are drawn from ChEMBL document CHEMBL4622920, “Synthesis and evaluation of heterocycle structures as potential inhibitors of Mycobacterium tuberculosis UGM” (Bioorg Med Chem, 2020).
